Experiments:
[1] = test system: Rattus norvegicus; experiment: Excreted total K+ in 4% water loaded rats after administration of the compound; type: functional, organism-based
Procedure, shortened: (§1)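 Conscious male Wistar rats fasted 16 h, given either no water load or tap water at 4% of body weight by stomach catheter; compound given subcutaneously at 50 nmol/kg right after loading. Rats kept in individual metabolic cages, urine collected over 5 h; total Na+ and K+ measured by flame spectrophotometry. Groups of 4–5 rats, 2–3 independent days; mean ± SEM.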

[2] = species: Rattus norvegicus; experiment: diuresis half-time in 4% water loaded rats; type: functional, organism-based
Procedure, shortened: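 After a 16-h fast, conscious male Wistar rats received tap water at 4% of body weight by stomach catheter, then compound subcutaneously at 50 nmol/kg. Urine output followed every 15 min for 5 h in metabolic cages. Half-time taken as the time at which half the water load was excreted. Mean ± SEM.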

[3] = test system: Rattus norvegicus; experiment: Volume of excreted urine in 5 hr after administration in 0% water loaded rats; type: functional
Procedure, shortened: (§2)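 Fasted (16 h) conscious male Wistar rats, without water load or loaded by stomach catheter with tap water at 4% of body weight, then dosed subcutaneously at 50 nmol/kg (saline control). Urine collected in individual metabolic cages and total volume recorded over 5 h. Groups of 4–5 rats, 2–3 independent days; mean ± SEM.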

[4] = test system: Rattus norvegicus; experiment: In vivo antidiuretic in anesth rats; type: functional, Urine
[5] = test system: Rattus norvegicus; experiment: Excreted total K+ in 0% water loaded rats after administration of the compound; type: functional, organism-based; procedure, shortened: as §1
[6] = test system: Rattus norvegicus; experiment: In vivo antidiuretic in conscious rats; type: functional, Urine
Procedure, shortened: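 Modified Burn test in conscious male Wistar rats fasted 16 h and loaded orally by catheter with tap water (4% of body weight). Compounds or saline injected subcutaneously at 1–100 nmol/kg. Urine collected over 5 h in metabolic cages. Groups of 4–5 rats; each dose run in 2–3 independent experiments.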

[7] = test system: Rattus norvegicus; experiment: Excreted total Na+ in 0% water loaded rats after administration of the compound; type: functional; procedure, shortened: as §1
[8] = species: Rattus norvegicus; experiment: In vitro uterotonic activity was determined; type: functional
Procedure, shortened: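 Uterine preparations from Wistar rats estrogenized 24–48 h beforehand were tested in vitro without magnesium ions. Synthetic oxytocin served as standard. Single or cumulative dose–response curves were built, and activity was obtained by comparing threshold doses of standard and analogue. Averages of 3–5 experiments, in IU/mg.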

[9] = test system: Rattus norvegicus; experiment: Volume of excreted urine in 5 hr after administration in 4% water loaded rats; type: functional; procedure, shortened: as §2
[10] = test system: Rattus norvegicus; experiment: In vivo pressor response in rats; type: functional
Procedure, shortened: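 Vasopressor test in phenoxybenzamine-treated male Wistar rats against a synthetic arginine vasopressin standard. Activity came from comparing threshold doses of standard and analogue on dose–response curves. Averages of 3–5 experiments.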

[11] = test system: Rattus norvegicus; experiment: In vivo uterotonic activity in rats; type: functional
Procedure, shortened: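 In vivo uterotonic test in Wistar rats estrogenized 24–48 h before the experiment, with compounds given intravenously. Synthetic oxytocin served as standard. Activity came from comparing threshold doses on dose–response curves. Averages of 3–5 experiments, in IU/mg.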

[12] = test system: Rattus norvegicus; experiment: Excreted total Na+ in 4% water loaded rats after administration of the compound; type: functional; procedure, shortened: as §1
[13] = test system: Rattus norvegicus; experiment: Volume of excreted urine in 5 h after administration in 0% water loaded rats; type: functional; procedure, shortened: as §2

Row | SMILES | K [1] [µmol] | T1/2 [2] [h] | Volume of urine [3] [mL] | Antidiuretic activity [4] [IU mg-1] | K [5] [µmol] | Antidiuretic activity [6] [%] | Na [7] [µmol] | Uterotonic activity [8] [IU mg-1] | Volume of urine [9] [mL] | Pressor response [10] [IU mg-1] | Uterotonic activity [11] [IU mg-1] | Na [12] [µmol] | Volume of urine [13] [mL]
1 | CC[C@@H](C)[C@H]1NC(=O)[C@H](Cc2ccc(O)cc2)NC(=O)[C@@H](N)CSSC[C@@H](C(=O)N2CCC[C@@H]2C(=O)N[C@@H](CC(C)C)C(=O)NCC(N)=O)NC(=O)[C@H](CC(N)=O)NC(=O)[C@@H](CCC(N)=O)NC(=O)[C@H]([C@@H](C)CC)NC(=O)[C@@H](Cc2ccc(O)cc2)NC(=O)[C@H](N)CSSC[C@H](C(=O)N2CCC[C@H]2C(=O)N[C@H](CC(C)C)C(=O)NCC(N)=O)NC(=O)[C@@H](CC(N)=O)NC(=O)[C@H](CCC(N)=O)NC1=O | 231 | 3.47 |  |  |  |  |  |  |  |  |  |  | 
2 | CC[C@H](C)[C@@H]1NC(=O)[C@H](Cc2ccc(O)cc2)NC(=O)[C@@H](N)CSSC[C@@H](C(=O)N2CCC[C@H]2C(=O)N[C@@H](CC(C)C)C(=O)NCC(N)=O)NC(=O)[C@H](CC(N)=O)NC(=O)[C@H](CCC(N)=O)NC1=O [OXYTOCIN] | 287 | 2.97 | 4.8 | 5 | 202 | 100 | 563 | 450 | 11.3 | 4.5 | 450 | 773 | 
3 | CC[C@@H](C)[C@H]1NC(=O)CC2(CCCCC2)SSC[C@@H](C(=O)N2CCC[C@H]2C(=O)N[C@@H](CC(C)C)C(=O)NCC(N)=O)NC(=O)[C@H](CC(N)=O)NC(=O)[C@H](CCC(N)=O)NC(=O)[C@H]([C@@H](C)CC)NC(=O)[C@H](Cc2ccc(O)cc2)NC(=O)[C@@H](N)CSSC[C@@H](C(=O)N2CCC[C@H]2C(=O)N[C@@H](CCCN=C(N)N)C(=O)NCC(N)=O)NC(=O)[C@H](CC(N)=O)NC(=O)[C@H]([C@@H](C)CC)NC(=O)[C@H](Cc2ccccc2)NC1=O |  |  |  |  |  |  | 358 | 0.8 | 13.1 | 0 | 0.8 | 480 | 6.3
4 | CC[C@@H](C)[C@H]1NC(=O)CC2(CCCCC2)SSC[C@@H](C(=O)N2CCC[C@@H]2C(=O)N[C@@H](CC(C)C)C(=O)NCC(N)=O)NC(=O)[C@H](CC(N)=O)NC(=O)[C@H](CCC(N)=O)NC(=O)[C@H]([C@@H](C)CC)NC(=O)[C@H](Cc2ccc(O)cc2)NC(=O)[C@@H](N)CSSC[C@H](C(=O)N2CCC[C@@H]2C(=O)N[C@H](CCCN=C(N)N)C(=O)NCC(N)=O)NC(=O)[C@@H](CC(N)=O)NC(=O)[C@@H]([C@H](C)CC)NC(=O)[C@@H](Cc2ccccc2)NC1=O | 123 | 0.817 |  |  | 200 |  |  |  |  |  |  |  | 
5 | CC[C@@H](C)[C@H]1NC(=O)CC2(CCCCC2)SSC[C@H](N)C(=O)N[C@@H](Cc2ccc(O)cc2)C(=O)N[C@@H]([C@@H](C)CC)C(=O)N[C@@H](CCC(N)=O)C(=O)N[C@@H](CC(N)=O)C(=O)N[C@H](C(=O)N2CCC[C@H]2C(=O)N[C@@H](CC(C)C)C(=O)NCC(N)=O)CSSC[C@@H](C(=O)N2CCC[C@H]2C(=O)N[C@@H](CCCN=C(N)N)C(=O)NCC(N)=O)NC(=O)[C@H](CC(N)=O)NC(=O)[C@H]([C@@H](C)CC)NC(=O)[C@H](Cc2ccccc2)NC1=O |  |  |  |  |  |  | 762 | 0.22 | 14.2 | 0 | 1.1 | 375 | 9.4
6 | CC[C@H](C)[C@@H]1NC(=O)[C@H](Cc2ccc(O)cc2)NC(=O)[C@@H](N)CSSC[C@@H](C(=O)N2CCC[C@H]2C(=O)N[C@@H](CC(C)C)C(=O)NCC(N)=O)NC(=O)[C@H](CC(N)=O)NC(=O)[C@H](CCC(N)=O)NC(=O)[C@H]([C@@H](C)CC)NC(=O)[C@H](Cc2ccc(O)cc2)NC(=O)[C@@H](N)CSSC[C@@H](C(=O)N2CCC[C@H]2C(=O)N[C@@H](CC(C)C)C(=O)NCC(N)=O)NC(=O)[C@H](CC(N)=O)NC(=O)[C@H](CCC(N)=O)NC1=O [OXYTOCIN DIMER] |  |  |  |  |  | ~10 |  | 1.37 | 6.4 | 0.5 | 13.8 | 1150 | 
7 | CC[C@H](C)[C@@H]1NC(=O)CC2(CCCCC2)SSC[C@H](N)C(=O)N[C@@H](Cc2ccc(O)cc2)C(=O)N[C@@H]([C@@H](C)CC)C(=O)N[C@@H](CCC(N)=O)C(=O)N[C@@H](CC(N)=O)C(=O)N[C@H](C(=O)N2CCC[C@@H]2C(=O)N[C@@H](CC(C)C)C(=O)NCC(N)=O)CSSC[C@@H](C(=O)N2CCC[C@H]2C(=O)N[C@@H](CCCN=C(N)N)C(=O)NCC(N)=O)NC(=O)[C@H](CC(N)=O)NC(=O)[C@H]([C@@H](C)CC)NC(=O)[C@H](Cc2ccccc2)NC1=O | 162 | 0.7 |  |  | 217 |  |  |  |  |  |  |  | 

Reference: ChEMBL document CHEMBL1132114, “Chemical syntheses and biological studies on dimeric chimeras of oxytocin and the V(2)-antagonist, d(CH(2))(5)[D-Ile(2), Ile(4)]arginine vasopressin” (J Med Chem, 1999)
